Measured values from ChEMBL document CHEMBL2321753, “Synthesis and biological evaluation of radioiodinated quinacrine-based derivatives for SPECT imaging of Aβ plaques” (Eur J Med Chem, 2013).

Key:
Brain [1] = experiment: Ratio of drug level in brain after 2 mins to brain after 60 mins in ddY mouse brain at 0.1 to 0.4 uCi, iv; format: ADME, organism-based; conditions: in vivo
Method in brief: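 ddY mice (5 weeks, 22–25 g) given [125I]ligand (0.1–0.4 µCi) iv in PBS/DMSO. Brain radioactivity (% dose/g) measured by gamma counting at 2 and 60 min, and the 2 min/60 min ratio taken as a washout index.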

Heart [2] = experiment: Biodistribution in ddY mouse heart at 0.1 to 0.4 uCi, iv after 60 mins by gamma counting; format: ADME, organism-based; conditions: in vivo, 1 h
Method in brief: (§1)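 [125I]ligand (0.1–0.4 µCi) in 100 µL PBS (pH 7.4) containing 30 µL DMSO, injected into the tail vein of ddY mice (5 weeks, 22–25 g). Mice sacrificed at 2, 10, 30 and 60 min. Organs removed, weighed and gamma-counted. Values are % injected dose per gram, except stomach as % dose per organ. Mean (SD) of 3–6 mice per time point.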

Pancreas [3] = experiment: Biodistribution in ddY mouse pancreas at 0.1 to 0.4 uCi, iv after 60 mins by gamma counting; format: ADME, organism-based; conditions: in vivo, 1 h; method in brief: as §1
Stomach [4] = experiment: Biodistribution in ddY mouse stomach assessed per organ at 0.1 to 0.4 uCi, iv after 60 mins by gamma counting; format: ADME, organism-based; conditions: in vivo, 1 h; method in brief: as §1
Lung [5] = experiment: Biodistribution in ddY mouse lung at 0.1 to 0.4 uCi, iv after 60 mins by gamma counting; format: ADME, organism-based; conditions: in vivo, 1 h; method in brief: as §1
Spleen [6] = experiment: Biodistribution in ddY mouse spleen at 0.1 to 0.4 uCi, iv after 60 mins by gamma counting; format: ADME, organism-based; conditions: in vivo, 1 h; method in brief: as §1
Intestine [7] = experiment: Biodistribution in ddY mouse intestine at 0.1 to 0.4 uCi, iv after 60 mins by gamma counting; format: ADME, organism-based; conditions: in vivo, 1 h; method in brief: as §1
Kidney [8] = experiment: Biodistribution in ddY mouse kidney at 0.1 to 0.4 uCi, iv after 60 mins by gamma counting; format: ADME, organism-based; conditions: in vivo, 1 h; method in brief: as §1
Liver [9] = experiment: Biodistribution in ddY mouse liver at 0.1 to 0.4 uCi, iv after 60 mins by gamma counting; format: ADME, organism-based; conditions: in vivo, 1 h; method in brief: as §1
Brain [10] = experiment: Biodistribution in ddY mouse brain at 0.1 to 0.4 uCi, iv after 60 mins by gamma counting; format: ADME, organism-based; conditions: in vivo, 1 h; method in brief: as §1
Blood [11] = experiment: Biodistribution in ddY mouse blood at 0.1 to 0.4 uCi, iv after 60 mins by gamma counting; format: ADME, organism-based; conditions: in vivo, 1 h; method in brief: as §1
Heart [12] = experiment: Biodistribution in ddY mouse heart at 0.1 to 0.4 uCi, iv after 30 mins by gamma counting; format: ADME, organism-based; conditions: in vivo, 0.5 h; method in brief: as §1
Pancreas [13] = experiment: Biodistribution in ddY mouse pancreas at 0.1 to 0.4 uCi, iv after 30 mins by gamma counting; format: ADME, organism-based; conditions: in vivo, 0.5 h; method in brief: as §1
Stomach [14] = experiment: Biodistribution in ddY mouse stomach assessed per organ at 0.1 to 0.4 uCi, iv after 30 mins by gamma counting; format: ADME, organism-based; conditions: in vivo, 0.5 h; method in brief: as §1
Lung [15] = experiment: Biodistribution in ddY mouse lung at 0.1 to 0.4 uCi, iv after 30 mins by gamma counting; format: ADME, organism-based; conditions: in vivo, 0.5 h; method in brief: as §1
Spleen [16] = experiment: Biodistribution in ddY mouse spleen at 0.1 to 0.4 uCi, iv after 30 mins by gamma counting; format: ADME, organism-based; conditions: in vivo, 0.5 h; method in brief: as §1
Intestine [17] = experiment: Biodistribution in ddY mouse intestine at 0.1 to 0.4 uCi, iv after 30 mins by gamma counting; format: ADME, organism-based; conditions: in vivo, 0.5 h; method in brief: as §1
Kidney [18] = experiment: Biodistribution in ddY mouse kidney at 0.1 to 0.4 uCi, iv after 30 mins by gamma counting; format: ADME, organism-based; conditions: in vivo, 0.5 h; method in brief: as §1
Liver [19] = experiment: Biodistribution in ddY mouse liver at 0.1 to 0.4 uCi, iv after 30 mins by gamma counting; format: ADME, organism-based; conditions: in vivo, 0.5 h; method in brief: as §1
Brain [20] = experiment: Biodistribution in ddY mouse brain at 0.1 to 0.4 uCi, iv after 30 mins by gamma counting; format: ADME, organism-based; conditions: in vivo, 0.5 h; method in brief: as §1
Blood [21] = experiment: Biodistribution in ddY mouse blood at 0.1 to 0.4 uCi, iv after 30 mins by gamma counting; format: ADME, organism-based; conditions: in vivo, 0.5 h; method in brief: as §1
Heart [22] = experiment: Biodistribution in ddY mouse heart at 0.1 to 0.4 uCi, iv after 10 mins by gamma counting; format: ADME, organism-based; conditions: in vivo; method in brief: as §1
Pancreas [23] = experiment: Biodistribution in ddY mouse pancreas at 0.1 to 0.4 uCi, iv after 10 mins by gamma counting; format: ADME, organism-based; conditions: in vivo; method in brief: as §1
Stomach [24] = experiment: Biodistribution in ddY mouse stomach assessed per organ at 0.1 to 0.4 uCi, iv after 10 mins by gamma counting; format: ADME, organism-based; conditions: in vivo; method in brief: as §1
Lung [25] = experiment: Biodistribution in ddY mouse lung at 0.1 to 0.4 uCi, iv after 10 mins by gamma counting; format: ADME, organism-based; conditions: in vivo; method in brief: as §1
Spleen [26] = experiment: Biodistribution in ddY mouse spleen at 0.1 to 0.4 uCi, iv after 10 mins by gamma counting; format: ADME, organism-based; conditions: in vivo; method in brief: as §1
Intestine [27] = experiment: Biodistribution in ddY mouse intestine at 0.1 to 0.4 uCi, iv after 10 mins by gamma counting; format: ADME, organism-based; conditions: in vivo; method in brief: as §1
Liver [28] = experiment: Biodistribution in ddY mouse liver at 0.1 to 0.4 uCi, iv after 10 mins by gamma counting; format: ADME, organism-based; conditions: in vivo; method in brief: as §1
Kidney [29] = experiment: Biodistribution in ddY mouse kidney at 0.1 to 0.4 uCi, iv after 10 mins by gamma counting; format: ADME, organism-based; conditions: in vivo; method in brief: as §1
Brain [30] = experiment: Biodistribution in ddY mouse brain at 0.1 to 0.4 uCi, iv after 10 mins by gamma counting; format: ADME, organism-based; conditions: in vivo; method in brief: as §1
Blood [31] = experiment: Biodistribution in ddY mouse blood at 0.1 to 0.4 uCi, iv after 10 mins by gamma counting; format: ADME, organism-based; conditions: in vivo; method in brief: as §1
Pancreas [32] = experiment: Biodistribution in ddY mouse pancreas at 0.1 to 0.4 uCi, iv after 2 mins by gamma counting; format: ADME, organism-based; conditions: in vivo; method in brief: as §1
Heart [33] = experiment: Biodistribution in ddY mouse heart at 0.1 to 0.4 uCi, iv after 2 mins by gamma counting; format: ADME, organism-based; conditions: in vivo; method in brief: as §1
Stomach [34] = experiment: Biodistribution in ddY mouse stomach assessed per organ at 0.1 to 0.4 uCi, iv after 2 mins by gamma counting; format: ADME, organism-based; conditions: in vivo; method in brief: as §1
Lung [35] = experiment: Biodistribution in ddY mouse lung at 0.1 to 0.4 uCi, iv after 2 mins by gamma counting; format: ADME, organism-based; conditions: in vivo; method in brief: as §1
Intestine [36] = experiment: Biodistribution in ddY mouse intestine at 0.1 to 0.4 uCi, iv after 2 mins by gamma counting; format: ADME, organism-based; conditions: in vivo; method in brief: as §1
Spleen [37] = experiment: Biodistribution in ddY mouse spleen at 0.1 to 0.4 uCi, iv after 2 mins by gamma counting; format: ADME, organism-based; conditions: in vivo; method in brief: as §1
Kidney [38] = experiment: Biodistribution in ddY mouse kidney at 0.1 to 0.4 uCi, iv after 2 mins by gamma counting; format: ADME, organism-based; conditions: in vivo; method in brief: as §1
Liver [39] = experiment: Biodistribution in ddY mouse liver at 0.1 to 0.4 uCi, iv after 2 mins by gamma counting; format: ADME, organism-based; conditions: in vivo; method in brief: as §1
Blood [40] = experiment: Biodistribution in ddY mouse blood at 0.1 to 0.4 uCi, iv after 2 mins by gamma counting; format: ADME, organism-based; conditions: in vivo; method in brief: as §1
Brain [41] = experiment: Biodistribution in ddY mouse brain at 0.1 to 0.4 uCi, iv after 2 mins by gamma counting; format: ADME, organism-based; conditions: in vivo; method in brief: as §1
[42] = n-octanol-sodium phosphate buffer partition co-efficient, log D of the compound at pH 7.4 by shake flask method; format: physicochemical
Method in brief: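 Shake-flask partition between n-octanol and sodium phosphate buffer, pH 7.4, shaken 10 min at room temperature, then centrifuged. Weighed 0.5 mL samples of each layer counted. log D from the ratio of cpm per gram of octanol to cpm per gram of buffer; n = 3.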

SMILES: CNc1c2ccc([125I])cc2nc2ccc(OC)cc12
- Ratio (Brain [1]): 9
- Drug uptake (Heart [2]): 0.84 % ID/g
- Drug uptake (Pancreas [3]): 1.63 % ID/g
- Drug uptake (Stomach [4]): 5.58 %ID
- Drug uptake (Lung [5]): 2.3 % ID/g
- Drug uptake (Spleen [6]): 4.45 % ID/g
- Drug uptake (Intestine [7]): 23.83 % ID/g
- Drug uptake (Kidney [8]): 6 % ID/g
- Drug uptake (Liver [9]): 7.52 % ID/g
- Drug uptake (Brain [10]): 0.33 % ID/g
- Drug uptake (Blood [11]): 0.56 % ID/g
- Drug uptake (Heart [12]): 1.46 % ID/g
- Drug uptake (Pancreas [13]): 3.55 % ID/g
- Drug uptake (Stomach [14]): 4.63 %ID
- Drug uptake (Lung [15]): 4.38 % ID/g
- Drug uptake (Spleen [16]): 6.02 % ID/g
- Drug uptake (Intestine [17]): 19.47 % ID/g
- Drug uptake (Kidney [18]): 10.25 % ID/g
- Drug uptake (Liver [19]): 8.26 % ID/g
- Drug uptake (Brain [20]): 0.95 % ID/g
- Drug uptake (Blood [21]): 0.85 % ID/g
- Drug uptake (Heart [22]): 2.8 % ID/g
- Drug uptake (Pancreas [23]): 6.92 % ID/g
- Drug uptake (Stomach [24]): 3.71 %ID
- Drug uptake (Lung [25]): 5.62 % ID/g
- Drug uptake (Spleen [26]): 9.14 % ID/g
- Drug uptake (Intestine [27]): 9.11 % ID/g
- Drug uptake (Liver [28]): 16.41 % ID/g
- Drug uptake (Kidney [29]): 11.89 % ID/g
- Drug uptake (Brain [30]): 2.34 % ID/g
- Drug uptake (Blood [31]): 1.18 % ID/g
- Drug uptake (Pancreas [32]): 6.91 % ID/g
- Drug uptake (Heart [33]): 7.79 % ID/g
- Drug uptake (Stomach [34]): 1.71 %ID
- Drug uptake (Lung [35]): 15.8 % ID/g
- Drug uptake (Intestine [36]): 3.82 % ID/g
- Drug uptake (Spleen [37]): 7.6 % ID/g
- Drug uptake (Kidney [38]): 12.98 % ID/g
- Drug uptake (Liver [39]): 17.25 % ID/g
- Drug uptake (Blood [40]): 1.75 % ID/g
- Drug uptake (Brain [41]): 2.97 % ID/g
- logD [42]: 2.14

SMILES: COc1ccc2nc3cc([125I])ccc3c(OC)c2c1
- Ratio (Brain [1]): 11.9
- Drug uptake (Heart [2]): 1.1 % ID/g
- Drug uptake (Pancreas [3]): 1.1 % ID/g
- Drug uptake (Stomach [4]): 4.36 %ID
- Drug uptake (Lung [5]): 2.04 % ID/g
- Drug uptake (Spleen [6]): 1.24 % ID/g
- Drug uptake (Intestine [7]): 20.17 % ID/g
- Drug uptake (Kidney [8]): 2.77 % ID/g
- Drug uptake (Liver [9]): 5.8 % ID/g
- Drug uptake (Brain [10]): 0.37 % ID/g
- Drug uptake (Blood [11]): 1.77 % ID/g
- Drug uptake (Heart [12]): 1.59 % ID/g
- Drug uptake (Pancreas [13]): 1.33 % ID/g
- Drug uptake (Stomach [14]): 5.97 %ID
- Drug uptake (Lung [15]): 3.28 % ID/g
- Drug uptake (Spleen [16]): 1.87 % ID/g
- Drug uptake (Intestine [17]): 16.78 % ID/g
- Drug uptake (Kidney [18]): 4.41 % ID/g
- Drug uptake (Liver [19]): 13.65 % ID/g
- Drug uptake (Brain [20]): 0.82 % ID/g
- Drug uptake (Blood [21]): 2.59 % ID/g
- Drug uptake (Heart [22]): 1.82 % ID/g
- Drug uptake (Pancreas [23]): 2.03 % ID/g
- Drug uptake (Stomach [24]): 3.51 %ID
- Drug uptake (Lung [25]): 3.37 % ID/g
- Drug uptake (Spleen [26]): 2.12 % ID/g
- Drug uptake (Intestine [27]): 6.41 % ID/g
- Drug uptake (Liver [28]): 20.85 % ID/g
- Drug uptake (Kidney [29]): 4.69 % ID/g
- Drug uptake (Brain [30]): 2.14 % ID/g
- Drug uptake (Blood [31]): 2.19 % ID/g
- Drug uptake (Pancreas [32]): 5.41 % ID/g
- Drug uptake (Heart [33]): 5.83 % ID/g
- Drug uptake (Stomach [34]): 1.86 %ID
- Drug uptake (Lung [35]): 5.95 % ID/g
- Drug uptake (Intestine [36]): 2.59 % ID/g
- Drug uptake (Spleen [37]): 3.75 % ID/g
- Drug uptake (Kidney [38]): 8.07 % ID/g
- Drug uptake (Liver [39]): 18.77 % ID/g
- Drug uptake (Blood [40]): 2.14 % ID/g
- Drug uptake (Brain [41]): 4.41 % ID/g
